Measurements from different studies.
Sample: plasma

N[C@@H]1c2cccnc2[C@H](OC(=O)N2CCC(n3c(=O)[nH]c4ncccc43)CC2)CC[C@H]1c1cccc(F)c1F  Cmax (human; oral; 75 mg; single dose): 923 ng/mL
CC(C)n1c(Nc2cccnc2)nc2cnc(Nc3ccc(N4CCN(C)CC4)cc3)nc21  Cmax (male human; oral; 100 mg; single dose): 45.7 ng/mL
COc1ccc([C@@H](O)c2cc(-c3ncnc4cc(N5CCOCC5)ccc34)c(F)cc2Cl)nn1  Cmax (human; oral; 200 mg; single dose, patients): 854 ng/mL
CN1CC[C@@H](c2c(O)cc(O)c3c(=O)cc(-c4ccc(C(F)(F)F)cc4Cl)oc23)[C@@H]1CO  Cmax (human; oral; 150 mg; patients): 245 ng/mL
Cc1ccc(C(=O)Nc2ccc(CN3CCN(C)CC3)c(C(F)(F)F)c2)cc1C#Cc1cnc2[nH]ncc2c1  Cmax (human; oral; 20 mg; single dose, fed, healthy volunteers): 5.02 ng/mL
CNC(=O)n1ccc2cc(Oc3ccnc(NC(=O)c4ccc(C5CCN(CCO)CC5)cc4)c3)c(OCCOC)cc21  Cmax (human; oral; 35 mg; single dose, fed, healthy volunteers): 6.81 ng/mL
C[C@H](O)C(=O)C1=Nc2c(nc(N)[nH]c2=O)NC1  Cmax (human; oral; 20 mg/kg; single dose, healthy volunteers): 1.51 ng/mL
NS(=O)(=O)OC[C@@H]1C[C@@H](n2ccc3c(N[C@H]4CCc5ccccc54)ncnc32)C[C@@H]1O  Cmax (human; intravenous; 15 mg/m²; patients): 127 ng/mL
Cn1cc(Nc2nc(N)nc(-c3cccc(-n4ccc5cc(C6CC6)cc(F)c5c4=O)c3CO)n2)cn1  Cmax (human; oral; 5 mg; single dose, fasted, suspension): 28.6 ng/mL
Cl.[2H]C([2H])([2H])CC(=O)c1cnc(NC(=O)C2CC2)cc1Nc1cccc(-c2ncn(C([2H])([2H])[2H])n2)c1OC  Cmax (human; oral; 20 mg; multiple doses, once daily, fasted): 132 ng/mL
CC(=O)N[C@H]1CC[C@H](NC(=O)CN2CCN(c3nncc(-c4ccc(C)cc4)n3)CC2)CC1  Cmax (female human; oral; 100 mg; single dose, fasted): 1550 ng/mL
